# An excerpt weighted towards active compounds, which were near 3.9% of everything screened.
# HSF1 inhib – HSF1 inhibition. NIH3T3-HGL HSE-luciferase, MG132-induced, luminescence 8 h; active compounds read low. activity change, negative = inhibition, % at 7.5 µM (by protocol). actives 0.77% (n = 300,000). AID 2098;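 active means more than half of replicate wells show activity change below -50%, luminescence cut by over half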;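 further: luciferase reports HSF-1 transcriptional activity via heat shock element; 0% = median of DMSO wells and -100% = zero luminescence signal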
# HSF-1 act – increases HSF-1 driven luciferase reporter signal; NIH3T3-HGL HSF-1 luciferase reporter, MG132, 8 h; 100% = twice DMSO control signal; activation, % at 9 µM; actives 1.7% (n = 300,000);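 active means mean replicate activation of at least 50% with a set share of replicates each reaching 50%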;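 further: 0% = median of the neutral control wells and 100% = twice that signal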
# DNA FID counter-1 – counter-screen for HCV NS3 helicase inhibitors: DNA intercalator displacement | inhibition, % at 7.9 µM | DNA fluorescent intercalator displacement, fluorescence | actives 0.17% (n = 290,000);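 further: 0% = vehicle and 100% = reference compound; higher means more ethidium bromide displaced from hairpin DNA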
# HCV core dimer – blocks dimerization of HCV core protein | AID 1899 | inhibition, % at 5 µM | TR-FRET GST/Flag-core106 dimerization, 1536-well | actives 0.33% (n = 300,000);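 active means inhibition above the mean of all tested compounds plus 3 SD, set per screening campaign, cut at about 45% in these data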
#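 Material: GST/Flag-tagged HCV core106 proteins. Incubation: 4 h, 22.5 °C incubation. Read-out basis: inhibition (%) from 671 over 617 nm ratio. Measured by: TR-FRET, excitation 340 nm, emission 617 and 671 nm.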
# NS3 helicase inh – HCV NS3 helicase inhibition; NS3 helicase DNA unwinding, Cy5 molecular beacon fluorescence; inhibition, % at 10.9 µM; actives 0.56% (n = 290,000);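 active means inhibition above the mean of all tested compounds plus 3 SD, set per campaign, cut at about 35% in these data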;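 further: 0% = DMSO wells and 100% = thioflavine S control wells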
#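 assay system = NS3 helicase fragment of HCV | buffer or medium = MOPS pH 6.5, MgCl2, DTT, Tween20, BSA | timing = 60 min unwinding reaction at 25 °C after ATP addition | signal = Cy5 beacon fluorescence read at start and 1 h | read-out basis = % inhibition of unwinding | control set = low DMSO, high thioflavine S at 110 µM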
# HSP90 refold inh – blocks HSP90-mediated luciferase refolding in reticulocyte lysate; Rabbit reticulocyte lysate, luciferase refolding luminescence, 3 h; inhibition, % at 5.6 µM; actives 0.91% (n = 290,000); AID 1789;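 active means inhibition above the screen-wide mean plus 3 SD, computed separately per campaign, cut at about 16% in these data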;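 further: 0% = DMSO wells and 100% = 60 µM geldanamycin wells; inhibitors lower the luminescence because luciferase stays unfolded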
# NS3 helicase cf – HCV NS3 helicase inhibition, confirmation assay | inhibition, % at 10.9 µM | actives 31% (n = 1,600) | shares compounds with NS3 helicase inh | NS3 helicase DNA unwinding, Cy5 molecular beacon fluorescence;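 active means inhibition above the mean of all tested compounds plus 3 SD, cutoff set per campaign, cut at about 36% in these data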
# DNA FID counter-2 – displaces DNA intercalator in HCV helicase counter-screen. shares compounds with NS3 helicase inh. DNA fluorescent intercalator displacement, fluorescence. inhibition, % at 7.9 µM. actives 4% (n = 1,600). AID 1945;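 further: 0% = vehicle and 100% = reference compound; higher means more displacement of ethidium bromide from the DNA hairpin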
# FID counter DR – displaces fluorescent intercalator from DNA, HCV helicase counter-screen; 120 tested, under 10 active; IC50, µM; shares compounds with NS3 helicase inh; fluorescent intercalator displacement from DNA, fluorescence; call rule not given here
# * hit, by the source's call; i = inactive; . = no result given. Unless noted, no stated cut-off is given here; in the data, active means inhibition above about 37%; inactive means the rest.
SMILES,HSF1 inhib,HSF-1 act,DNA FID counter-1,HCV core dimer,NS3 helicase inh,HSP90 refold inh,NS3 helicase cf,DNA FID counter-2,others
COc1ccccc1/C=C/C1=NC(=C\C=C/c2ccccc2)/C(=O)O1,132.7,170.9*,-28.7,34.8,46.2*,5.1,61.3*,-27.0,FID counter DR=>79.4
NC(=O)c1ccc2c(=O)c(O)c(-c3cc(Cl)c(N)c(Cl)c3)[nH]c2c1,0.5,6.5,-4.5,-3.3,38.5*,-0.6,5.9,11.9,
C=CCn1c(SCC(C)=O)nc2scc(-c3ccco3)c2c1=O,2.0,23.1,-30.5,31.5,39.0*,3.6,-0.9,3.8,
COc1ccc(CCn2c(C)cc(C(=O)COC(=O)c3cnccn3)c2C)cc1,-0.4,-11.4,-13.3,13.2,8.8,4.2,.,.,
O=C1c2ccccc2NC2(CCCCC2)N1N=C1CCCCC1,6.8,11.2,-1.7,-3.0,49.0*,-4.1,-7.5,-2.6,
Cc1cccc(C(=O)OCC(=O)c2cccc(Br)c2)c1O,13.8,-3.5,-9.0,-4.0,11.4,-3.5,.,.,
Cc1ccc(C2CC(=O)N3CN(c4ccc(Br)cc4)CSC3=C2C#N)o1 (stereo unspecified),-14.3,-27.4,-6.4,47.6*,36.8*,0.2,72.4*,5.6,FID counter DR=>79.4
CSC[C@@H]1NC(=S)N(c2ccc(C)cc2)C1=O,7.5,11.3,-12.8,34.4,36.4*,2.0,-12.0,16.9,
CCn1c(SCC(N)=O)nnc1-c1ccc2c(c1)OCO2,1.3,-2.5,1.0,0.9,9.8,3.8,.,.,
CCN(CC)CCCNc1cc(C)nc2cc(-c3cccs3)nn12,-0.7,-4.5,30.2,0.4,1.4,3.2,.,.,
O=C(NC(=S)NCc1ccco1)c1ccccc1[N+](=O)[O-],-7.5,-11.6,0.1,-4.0,-3.5,-0.8,.,.,
Cc1ccc2nc(SCc3ccc([N+](=O)[O-])cc3)nc(C)c2c1,.,.,3.2,3.0,0.6,-4.6,.,.,
CCCCCC(=O)Nc1nc(C)c(-c2csc(Nc3cc(OC)ccc3OC)n2)s1,-1.6,-3.9,-1.6,4.0,39.4*,3.1,4.0,26.4,
COc1ccccc1N1C(=N)S/C(=C\c2ccc(-c3ccccc3C(=O)O)o2)C1=O,-4.1,7.7,-27.9,-13.3,41.1*,0.4,40.2*,-18.7,
COc1ccc2[nH]c3c(=O)n(CCCC(=O)NC4CCCCC4C)c(=S)[nH]c3c2c1 (stereo unspecified),13.8,28.8,-26.2,4.9,41.6*,7.1,39.7*,-10.9,FID counter DR=>79.4
Clc1cccc(C2Nc3cccc4cccc(c34)N2)c1,-4.1,21.7,0.2,46.5*,54.6*,4.7,-9.8,12.9,
O=C(N/N=C/c1cc([N+](=O)[O-])ccc1O)C(O)(c1ccccc1)c1ccccc1,-41.2,-35.3,-0.6,-8.3,46.1*,-7.5,-7.9,18.9,
COC(=O)Cc1nnc(Nc2cccc(C)c2)c2ccccc12,-12.9,-16.5,-20.4,1.3,2.6,4.1,.,.,
CC(C)(C)NC(=O)NC(=O)CSc1cccc(C(F)(F)F)c1,-6.7,-22.1,-21.6,0.8,36.7*,-1.6,-9.7,7.0,
CC1(C(=O)N2CCN(c3ccccc3)CC2)CC1(Cl)Cl (stereo unspecified),-1.8,-14.5,-16.4,-6.9,-4.7,-1.9,.,.,
CC(=O)NC(Cc1ccccc1)C(=O)N1CCN(C(=O)c2cccs2)CC1 (stereo unspecified),-10.2,-13.3,-10.6,0.6,3.0,-2.6,.,.,
Cc1ccc(NC(=O)CCSc2nnc(-c3ccco3)o2)cc1,1.1,-8.1,-10.4,1.0,-1.8,0.8,.,.,
CCc1sc(C(C2C(=O)CC(C)(C)CC2=O)C2C(=O)CC(C)(C)CC2=O)cc1[N+](=O)[O-],2.3,15.6,-16.5,17.0,59.2*,3.1,67.9*,-18.7,
CCCCOc1ccc(-c2cc(C(F)(F)F)c(C#N)c(SCC(=O)O)n2)cc1,.,.,-37.8,2.0,42.8*,-4.0,81.0*,-14.0,FID counter DR=i
Cc1ccc(/C=C/C(=O)O)cc1S(=O)(=O)N(CCO)CCO,-9.2,-3.5,2.5,7.0,0.7,2.5,.,.,
SMILES,HSF1 inhib,HSF-1 act,DNA FID counter-1,HCV core dimer,NS3 helicase inh,HSP90 refold inh,NS3 helicase cf,DNA FID counter-2,others
CCOC(=O)/C(=C\c1ccc([N+](=O)[O-])o1)NC(=O)c1ccccc1,12.6,18.2,-24.6,-6.8,30.1,8.6,.,.,
CCCCNS(=O)(=O)c1cc(-c2nn(C)c(=O)c3ccccc23)ccc1C,1.8,1.8,-34.3,10.0,1.0,3.8,.,.,
Nc1cc([N+](=O)[O-])ccc1O,-5.0,0.3,-7.3,-18.8,44.2*,0.1,2.2,17.3,
COc1ccc2cc(S(=O)(=O)N3CCCC(C)C3)ccc2c1 (stereo unspecified),-4.9,5.4,-22.4,4.5,-10.2,4.5,.,.,
C=CCNc1nc2ccccc2nc1NS(=O)(=O)c1ccc(Cl)cc1,22.5,39.4,-31.8,2.1,36.4*,0.6,32.4,-24.6,
CCOc1cc(/C=C2\SC(=Nc3ccc(CC)cc3)NC2=O)ccc1OCC(=O)O,0.1,24.8,-0.2,17.2,45.8*,4.6,69.1*,6.5,
CC(=O)c1sc2nc(-c3ccco3)ccc2c1N,7.6,17.2,-7.1,2.5,68.5*,5.8,46.1*,15.5,
Oc1c(Br)cc(Br)cc1/C=N/NC(=S)N[C@H]1CC2C=CC1C2 (stereo partly specified),10.0,11.3,-19.1,1.5,37.4*,-1.6,59.1*,15.4,FID counter DR=>79.4
Cc1nn(CC(=O)NCCCN2C(C)CCCC2C)c(=O)c2cc3occc3n12 (stereo unspecified),1.0,11.0,0.3,5.4,4.0,1.2,.,.,
Oc1c(C(Nc2ccccn2)c2ccccn2)ccc2cccnc12 (stereo unspecified),-19.8,-19.0,-3.6,-3.8,3.6,4.5,.,.,
CCOc1ccc(S(=O)(=O)N(CC(=O)N2CCC(C(N)=O)CC2)c2ccc(F)cc2)cc1,-0.3,-1.4,-17.5,3.5,8.7,-0.7,.,.,
Cc1nnc2sc(SCC(=O)Nc3nccs3)nn2c1=O,0.1,7.9,-8.5,-0.1,39.5*,0.7,5.4,1.8,
Cc1onc(-c2ccccc2Cl)c1C(=O)Nc1nnc(-c2cccc([N+](=O)[O-])c2)s1,0.8,18.9,-3.3,17.3,12.4,-4.9,.,.,
N#C/C(N=Nc1ccccc1O)=N\Nc1ccccc1O,8.9,17.1,.,-55.9,.,.,.,.,

# Compound activity deposited in PubChem by several laboratories.
